This passage reports Activity and MIC results from ChEMBL document CHEMBL4145622, “Banksialactones and Banksiamarins: Isochromanones and Isocoumarins from an Australian Fungus, Aspergillus banksianus” (2018).

Assay [1] has as its system Escherichia coli. Kind of assay: Antibacterial activity against Escherichia coli ATCC 25922 after 48 hrs by resazurin dye based assay. The class given is functional, organism-based. Summed up: (§1)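 Bacteria pre-grown 24 h in nutrient broth at 28 °C, 100−250 rpm, diluted to 0.01 absorbance unit per mL. Inoculated into wells of compound dispersed in nutrient agar with resazurin (12.5 μg/mL). Test range 100 to 0.05 μg/mL (2-fold dilutions, 1% DMSO). Incubated 48 h at 28 °C. MIC read visually by blue-to-pink colour change.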
On the technique in general: Resazurin is reduced to fluorescent resorufin, in cell work by metabolically active cells.

The test system of assay [2] is Bacillus spizizenii. Description: Antibacterial activity against Bacillus subtilis ATCC 6633 up to 100 ug/ml 48 hrs by resazurin dye based assay. The class given is functional, organism-based. Summed up: as §1
Assay [3] deals with Saccharomyces cerevisiae. Kind of assay: Antifungal activity against Saccharomyces cerevisiae ATCC 9763 up to 100 ug/ml 48 hrs by bromocresol green dye based assay. The class given is functional, organism-based. Summed up: (§2)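 S. cerevisiae grown 24 h in 1% malt extract broth, 250 rpm, 24 °C, diluted to 0.03 absorbance unit per mL. Inoculated onto compound in malt extract agar with bromocresol green (50 μg/mL). 2-fold series from 100 to 0.05 μg/mL in 1% DMSO. Incubated at 24 °C for 48 h. MIC read visually by blue-to-yellow colour change.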

Assay [4] is filed under the species Mus musculus. Kind of assay: Cytotoxicity against mouse NS1 cells up to 100 ug/ml 48 hrs by resazurin dye based assay. The format is functional, cell-based. Summed up:
(§3)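 NS-1 myeloma cells seeded at 50 000 cells/mL in DMEM + 10% FBS + 1% penicillin/streptomycin, 37 °C, 5% CO2. Compound range 100 to 0.05 μg/mL (2-fold dilutions, 1% DMSO). Resazurin (250 μg/mL, 10 μL) added at 48 h, then incubated a further 48 h. MIC end point read visually.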

Assay [5] concerns Tritrichomonas suis. Description: Antiprotozoal activity against Tritrichomonas foetus KV1. The format is functional. Summed up:
(§4)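 Trophozoites seeded at 4 × 10^4 cells/mL in medium containing tryptone, yeast extract, glucose, L-cysteine, phosphates, ascorbic acid, FeSO4 and 10% newborn calf serum. Compound range 100 to 0.05 μg/mL in 1% DMSO. Plates held anaerobically at 37 °C.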

In assay [6] the test system is Candida albicans. Kind of assay: Antifungal activity against Candida albicans ATCC 10231 after 48 hrs by bromocresol green dye based assay. The format is functional, organism-based. Summed up: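 C. albicans grown 24 h in 1% malt extract broth, 250 rpm, 24 °C, diluted to 0.005 absorbance unit per mL. Inoculated onto compound in malt extract agar with bromocresol green (50 μg/mL). Test range 100 to 0.05 μg/mL in 1% DMSO. Incubated 24 °C, 48 h. MIC read visually by blue-to-yellow colour change.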

For assay [7], the species on record is Mus musculus. Description: (§5) Cytotoxicity against mouse NS1 cells after 48 hrs by resazurin dye based assay. The format is functional. Summed up: as §3
Assay [8] concerns Bacillus spizizenii. Kind of assay: Antibacterial activity against Bacillus subtilis ATCC 6633 after 48 hrs by resazurin dye based assay. The class given is functional. To be noted: for MIC: ATCC 6633, 48 h. Summed up: as §1
Assay [9] is described as follows: as §5. The format is functional. Summed up: as §3
Assay [10] has as its system Saccharomyces cerevisiae. Description: Antifungal activity against Saccharomyces cerevisiae ATCC 9763 after 48 hrs by bromocresol green dye based assay. The format is functional. To be noted: ATCC 9763, 48 h. Summed up: as §2
Assay [11] deals with Tritrichomonas suis. Kind of assay: Antiprotozoal activity against Tritrichomonas foetus KV1 up to 100 ug/ml. The format is functional, organism-based. Summed up: as §4

Values after ≈ are worked out from the molar mass of the structure shown. Active and inactive are the calls of the source. The rule behind the calls is not given here.

In the case of `COc1cc(O)cc2c1C(=O)c1c(O)cc(C)cc1C2=O` [QUESTIN], the outcome in [1], in assay [2], in assay [3], in [4] and in assay [6] was inactive. Besides, the MIC in assay [5] is 12.5 µg/mL (≈ 44 µM).

Turning to `Cc1c(O)cc(O)c2c1[C@H](C)[C@](O)(CO)OC2=O`, the outcome in assay [1], in assay [5], in [6], in assay [7] and in assay [8] was inactive.

For the molecule `COc1cc(O)c2c(c1C)[C@H](C)[C@](O)(COC(=O)c1c(C)c(C)c(O)c(C)c1O)OC2=O`, the result in [1] and in assay [6] was inactive. In addition, the MIC in assay [5] was 50 µg/mL (≈ 112 µM); in [9], 100 µg/mL (≈ 224 µM); in assay [10], 50 µg/mL (≈ 112 µM); in assay [8] it was 25 µg/mL (≈ 56 µM).

Regarding `COc1cc(O)c2c(c1C)[C@H](C)[C@](O)(COC(=O)c1c(C)cc3c(c1O)C(=O)c1c(O)cc(O)cc1C3=O)OC2=O`, the result in [1], in [3] and in [6] was inactive. The MIC was 12.5 µg/mL (≈ 22.1 µM) in assay [5], 100 µg/mL (≈ 177 µM) in assay [9] and 25 µg/mL (≈ 44.3 µM) in assay [8].

As for `CC1(C)S[C@@H]2[C@H](NC(=O)[C@H](N)c3ccccc3)C(=O)N2[C@H]1C(=O)O` [AMPICILLIN], the MIC in assay [8] was 0.4 µg/mL (≈ 1.14 µM).

In the case of `COc1cc(OC)c2c(c1C)[C@](C)(O)[C@H](C)OC2=O`, the outcome in assay [1], in assay [5], in assay [6], in assay [7] and in [8] was inactive.

`COc1cc(O)c2c(c1C)[C@H](C)[C@](O)(CSCC(O)C(=O)O)OC2=O` (some centres not stated): the result in assay [1], in assay [5], in [6], in [7] and in assay [8] was inactive.

For `Clc1ccccc1C(c1ccccc1)(c1ccccc1)n1ccnc1` [CLOTRIMAZOLE], the MIC in assay [10] amounted to 0.2 µg/mL (≈ 0.58 µM).

With `COc1cc(O)c2c(c1C)[C@H](C)[C@](O)(COC(=O)c1c(O)cc(O)c(C)c1C)OC2=O`, the outcome in [1], in assay [11] and in assay [6] was inactive. Besides, the MIC in assay [9] is 100 µg/mL (≈ 231 µM); in assay [8], 50 µg/mL (≈ 116 µM).

Regarding `COC(=O)Nc1nc2cc(C(=O)c3ccccc3)ccc2[nH]1` [MEBENDAZOLE], the MIC in assay [5] amounted to 1.6 µg/mL (≈ 5.42 µM).

`O=c1[nH]cc(F)c(=O)[nH]1` [FLUOROURACIL] yielded an MIC in assay [9] of 0.8 µg/mL (≈ 6.15 µM).

For `COc1cc(O)c2c(c1C)[C@H](C)[C@H](CO)OC2=O`, the outcome in [1], in assay [5], in [6], in [7] and in [8] was inactive.

As to `COc1cc(O)c2c(c1C)[C@](C)(O)[C@H](C)OC2=O`, the result in [1], in assay [5], in assay [6], in assay [7] and in assay [8] was inactive.

Regarding `COc1cc(O)c2c(c1C)[C@H](C)[C@](O)(C[S+](C)[O-])OC2=O` (some centres not stated), the result in assay [1], in [5], in assay [6], in assay [7] and in [8] was inactive.

In the case of `COc1cc(O)c2c(c1C)[C@H](C)[C@](O)(CO)OC2=O`, the outcome in assay [1], in assay [5], in assay [6], in assay [7] and in assay [8] was inactive.
